Assay results as given in ChEMBL document CHEMBL4321862, “Application of Bivalent Bioisostere Concept on Design and Discovery of Potent Opioid Receptor Modulators” (J Med Chem, 2019).
Active and inactive are the calls of the source.

Columns and labels:
Mus musculus [1] = test: Inhibition of morphine-induced antinociceptive activity in subcutaneously dosed Swiss Webster mouse assessed as decrease in latency to tail withdrawal administered 5 mins before morphine stimulation observed for 20 mins by warm water tail withdrawal assay; format: functional
How it was run: (§1)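 Male Swiss Webster mice, n ≥ 5, baseline latency 2–4 s. Test compound given s.c. 5 min before morphine 10 mg/kg. Tail immersion at 56 ± 0.1 °C 20 min after morphine, 10 s cutoff, %MPE per mouse.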

[2] = target: Mu-type opioid receptor (Mus musculus) (UniProt P42866); test: Agonist activity at recombinant mouse mu opioid receptor expressed in CHO cell membrane assessed as [35]-GTPgammaS binding incubated for […] by scintillation counting method relative to DAMGO
[3] = target: Delta-type opioid receptor (Mus musculus, UniProt P32300); test: Displacement of [3H]-diprenorphine from mouse delta opioid receptor expressed in CHO cells incubated for […] by competitive radioligand binding assay; format: cell-based
Mus musculus [4] = test: Inhibition of opioid-withdrawal symptom in morphine-pelleted Swiss Webster mouse assessed as reduction in paw tremors at 1 mg/kg, sc observed after 20 mins; format: functional, organism-based
How it was run: (§2)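 Male Swiss Webster mice, n = 5, implanted with 75 mg morphine pellet at base of neck. After 72 h, 30 min habituation in observation chamber, then test compound s.c. Wet-dog shakes, escape jumps and paw tremors counted over 20 min.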

Mus musculus [5] = test: Inhibition of opioid-withdrawal symptom in morphine-pelleted Swiss Webster mouse assessed as reduction in escape jumps at 1 mg/kg, sc observed after 20 mins; format: functional, organism-based; how it was run: as §2
Mus musculus [6] = test: Inhibition of opioid-withdrawal symptom in morphine-pelleted Swiss Webster mouse assessed as reduction in wet dog shakes at 1 mg/kg, sc observed after 20 mins; format: functional, organism-based; how it was run: as §2
[7] = target: Mu-type opioid receptor (Mus musculus) (UniProt P42866); test: (§3) Agonist activity at mouse mu opioid receptor expressed in CHO cells assessed as inhibition of forskolin-induced cAMP formation incubated for 8 min followed by forskolin stimulation by ELISA; format: functional, cell-based
How it was run: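 mMOR-CHO cells grown to confluency, pre-incubated 30 min at 37°C with 1 mM IBMX, 200 μM Ro 20-1724, bovine serum albumin and 20 mM HEPES (pH 7.2-7.5). Ligand then added with 10 μM forskolin for 8 min at 37°C. Media removed, cells rinsed with PBS, cAMP measured by ELISA. DMEM/F12 used as solvent throughout.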

Mus musculus [8] = test: Inhibition of opioid-withdrawal symptom in morphine-pelleted Swiss Webster mouse assessed as reduction in escape jumps at 50 mg/kg, sc observed after 20 mins; format: functional, organism-based; how it was run: as §2
[9] = Toxicity in placebo-pelleted Swiss Webster mouse assessed as escape jumps at 20 mg/kg, sc observed after 20 mins; format: organism-based; conditions: in vivo
How it was run: (§4)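 Male Swiss Webster mice, n = 5, placebo-pelleted. Tested 72 h after implantation, following 30 min chamber habituation. Compound given s.c.; wet-dog shakes, escape jumps and paw tremors counted over 20 min.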

[10] = Toxicity in placebo-pelleted Swiss Webster mouse assessed as wet dog shakes at 20 mg/kg, sc observed after 20 mins; format: organism-based; conditions: in vivo; how it was run: as §4
Mus musculus [11] = test: Inhibition of opioid-withdrawal symptom in morphine-pelleted Swiss Webster mouse assessed as reduction in wet dog shakes at 50 mg/kg, sc observed after 20 mins; format: functional, organism-based; how it was run: as §2
[12] = target: Kappa-type opioid receptor (Mus musculus, UniProt P33534); test: Displacement of [3H]-[…] from mouse kappa opioid receptor expressed in CHO cells incubated for […] by competitive radioligand binding assay; format: cell-based
Mus musculus [13] = test: Inhibition of opioid-withdrawal symptom in morphine-pelleted Swiss Webster mouse assessed as reduction in paw tremors at 50 mg/kg, sc observed after 20 mins; format: functional, organism-based; how it was run: as §2
[14] = target: Mu-type opioid receptor (Mus musculus) (UniProt P42866); test: Agonist activity at mouse mu opioid receptor expressed in CHO cells cotransfected with Galphaqi5 assessed as intracellular calcium level preincubated for 60 mins in Fluo4AM solution followed by compound addition by Fluo4AM dye based assay; format: functional, cell-based
[15] = Toxicity in placebo-pelleted Swiss Webster mouse assessed as paw tremors at 20 mg/kg, sc observed after 20 mins; format: organism-based; conditions: in vivo; how it was run: as §4
Mus musculus [16] = test: Inhibition of morphine-induced antinociceptive activity in Swiss Webster mouse assessed as decrease in latency to tail withdrawal at 10 mg/kg, sc administered 5 mins before morphine stimulation observed for 20 mins by warm water tail withdrawal assay; format: functional, organism-based; how it was run: as §1
Mus musculus [17] = test: Inhibition of opioid-withdrawal symptom in morphine-pelleted Swiss Webster mouse assessed as reduction in wet dog shakes at 8 mg/kg, sc observed after 20 mins; format: functional, organism-based; how it was run: as §2
Mus musculus [18] = test: Inhibition of opioid-withdrawal symptom in morphine-pelleted Swiss Webster mouse assessed as reduction in escape jumps at 8 mg/kg, sc observed after 20 mins; format: functional, organism-based; how it was run: as §2
[19] = Selectivity index, ratio of Ki for mouse kappa opioid receptor expressed in CHO cells to Ki for mouse mu opioid receptor expressed in CHO cells
Mu-type opioid receptor [20] = target: T1, Mu-type opioid receptor (Mus musculus, UniProt P42866); test: as §3; format: functional, cell-based
[21] = target: Delta-type opioid receptor (Homo sapiens, UniProt P41143); test: Displacement of [3H]-[…] from human delta opioid receptor expressed in CHO cells incubated for […] by competitive radioligand binding assay; format: cell-based
Mu-type opioid receptor [22] = target: T1, Mu-type opioid receptor; test: Displacement of [3H]-Naloxone from mouse mu opioid receptor expressed in CHO cells incubated for […] by competitive radioligand binding assay; format: cell-based
Mus musculus [23] = test: Inhibition of opioid-withdrawal symptom in morphine-pelleted Swiss Webster mouse assessed as reduction in paw tremors at 8 mg/kg, sc observed after 20 mins; format: functional, organism-based; how it was run: as §2
[24] = Selectivity index, ratio of Ki for human delta opioid receptor expressed in CHO cells to Ki for mouse mu opioid receptor expressed in CHO cells
Mu-type opioid receptor [25] = target: T1, Mu-type opioid receptor; test: Antagonist activity at mouse mu opioid receptor expressed in CHO cells cotransfected with Galphaqi5 assessed as inhibition of DAMGO-induced increase in intracellular calcium concentration preincubated for 60 mins in Fluo4AM solution followed by compound addition and further incubated for 15 mins followed by DAMGO stimulation by Fluo4AM dye based assay; format: functional, cell-based
How it was run: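 Gαqi5-transfected mMOR-CHO cells loaded 60 min with Fluo-4 AM/probenecid. Triplicate per concentration, at least three repeats, mean ± SEM. Naltrexone as control. IC50 by non-linear regression.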

Mu-type opioid receptor [26] = target: T1, Mu-type opioid receptor; test: Agonist activity at recombinant mouse mu opioid receptor expressed in CHO cell membrane assessed as [35]-GTPgammaS binding incubated for […] by scintillation counting method

Row | SMILES | AD50 (Mus musculus [1]) [mg/kg] | Emax [2] [%] | inhibition (Mus musculus [4]) | inhibition (Mus musculus [5]) | inhibition (Mus musculus [6]) | Emax [7] [%] | Ki [12] [nM] | Activity [14] | inhibition (Mus musculus [16]) | Ratio Ki [19] | Ki [21] [nM] | Ki (Mu-type opioid receptor [22]) [nM] | Ratio Ki [24] | IC50 (Mu-type opioid receptor [25]) [nM] | EC50 (Mu-type opioid receptor [26]) [nM] | also measured
1 | Cl.O=C(N[C@H]1CC[C@@]2(O)[C@H]3Cc4ccc(O)c5c4[C@@]2(CCN3CC2CC2)[C@H]1O5)c1cccc2cc[nH]c12 | 2.07 | 19.1 | – | – | – | – | – | – | – | – | – | – | – | – | – | Ki [3]: 13.7 nM
2 | C=CCN1CC[C@]23c4c5ccc(O)c4O[C@H]2C(=O)CC[C@@]3(O)[C@H]1C5 | – | – | Active | Active | Active | – | – | – | – | – | – | – | – | – | – | –
3 | Cl.O=C(N[C@@H]1CC[C@@]2(O)[C@H]3Cc4ccc(O)c5c4[C@@]2(CCN3CC2CC2)[C@H]1O5)c1cccc2ccoc12 | 0.18 | 27.3 | Active | Active | Active | 35.7 | 0.81 | inactive | Active | – | – | – | – | – | – | inhibition (Mus musculus [8]): Active; Activity [9]: Non-Toxic; Activity [10]: Non-Toxic; inhibition (Mus musculus [11]): Active; inhibition (Mus musculus [13]): Active; Activity [15]: Non-Toxic
4 | C[C@@H](NC(=O)[C@@H](N)Cc1ccc(O)cc1)C(=O)NCC(=O)N(C)[C@@H](Cc1ccccc1)C(=O)NCCO | – | – | – | – | – | 82.4 | – | – | – | – | – | – | – | – | – | –
5 | Cl.O=C(N[C@H]1CC[C@@]2(O)[C@H]3Cc4ccc(O)c5c4[C@@]2(CCN3CC2CC2)[C@H]1O5)c1cccc2ccsc12 | 0.29 | – | Active | Active | Active | – | 2.65 | – | Active | 8.5 | 8.35 | 0.31 | 26.9 | 566 | 6.21 | inhibition (Mus musculus [17]): Active; inhibition (Mus musculus [18]): Active; EC50 (Mu-type opioid receptor [20]; cho): Not Active; inhibition (Mus musculus [23]): Active
6 | Cl.O=C(N[C@H]1CC[C@@]2(O)[C@H]3Cc4ccc(O)c5c4[C@@]2(CCN3CC2CC2)[C@H]1O5)c1cccc2occc12 | 0.29 | 10 | Active | Active | Active | 18.9 | 4.98 | inactive | Active | 19.2 | 16.9 | 0.26 | 65 | 50.7 | 0.77 | EC50 (Mu-type opioid receptor [20]; read-out: EC50): 80 nM
